The results in this text go back to publication PMC7498158 (Journal of Medicinal Chemistry, 2020).

One assay deals with PLAAT2–5. Briefly: gel-based competitive ABPP, statements for all tested PLAAT members. Type of assay: biochemical, human. Particulars: 10 μM inhibitor, 30 min; active = residual protein labeling ≤50%. Put shortly:
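Human PLAAT cDNA (C-terminal FLAG, pcDNA3.1) was PEI-transfected into HEK293T; cytosol came from a 100,000g spin. Cytosol was preincubated with test compound (30 min, rt), then MB064 (20 min, rt). Conditions: PLAAT2 0.25 μg/μL, 250 nM; PLAAT3 0.5 μg/μL, 250 nM; PLAAT4/5 1 μg/μL, 500 nM. In-gel fluorescence was normalized to Coomassie, in triplicate. Single-concentration screen or IC50 from dose–response curves.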
Turning to `O=C(NCc1ccccc1)C(F)(F)C(O)CCc1ccccc1` (stereo not drawn) [Compound 3], the “activity on PLAAT2–5 (in words)” value was “inactive”. Regarding `CCOC(=O)C(F)(F)C(O)CCc1ccccc1` (stereo not drawn) [Compound 4], the “activity on PLAAT2–5 (in words)” value is “inactive”. Still for that read-out and setting: the result for `CN(CCc1ccccc1)C(=O)C(=O)CCc1ccc(Cl)cc1` [Compound 12] reads “complete loss of activity”; that for `O=C(CCc1ccc(Cl)cc1)C(=O)N1CCCCC1` [Compound 13], “did not show any activity”; that for `CN(C)C(=O)C(=O)CCc1ccc(Cl)cc1` [Compound 14], “did not show any activity”. On the same count and under the same terms, the result for `O=C(CCc1ccc(Cl)cc1)C(=O)N1CCOCC1` [Compound 15] reads “did not show any activity”; that for `CN1CCN(C(=O)C(=O)CCc2ccc(Cl)cc2)CC1` [Compound 16], “did not show any activity”. Still for that read-out and setting: the result for `COCCN(CCOC)C(=O)C(=O)CCc1ccc(Cl)cc1` [Compound 17] reads “did not show any activity”. For the compound `CCN(CCc1ccccc1)C(=O)C(=O)CCc1ccc(Cl)cc1` [Compound 22], the “activity on PLAAT2–5 (in words)” value is “did not show any activity”. On the same count and under the same terms, the result for `O=C(NCCc1ccccc1)C(O)CCc1ccc(Cl)cc1` (stereo not drawn) [Compound 23, 4-(4-Chlorophenyl)-2-hydroxy-N-phenethylbutanamide] reads “no activity”.

The same assay, now with this note: focused library screen.
`O=C(CCc1ccc(Cl)cc1)C(=O)NCCc1ccccc1` [Compound 1, 4-(4-Chlorophenyl)-2-oxo-N-phenethylbutanamide]: the “hit potency for all tested PLAAT members (in words)” value was “submicromolar”. Same read-out and setting: the result for `O=C(CCc1ccc(Cl)cc1)C(=O)NCCCCc1ccccc1` [Compound 2] reads “submicromolar”.
